# Shown are actives, neighbours in structure and some others; about 1.9% of the full set was active somewhere.
# STEP inh – STEP (human) phosphatase inhibition | recombinant STEP, OMFP fluorogenic substrate, fluorescence | inhibition, % at 20 µM | 360,000 tested, 0.25% active;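 active means inhibition at 20 µM, scaled per plate between control wells, above about 37%, limit read from the data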;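 further: 0% = DMSO with enzyme and substrate and 100% = substrate only without enzyme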
#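 Also added – OMFP at 25 µM · Test system – STEP tyrosine phosphatase · Technique – FITC-channel fluorescence of OMFP product · Schedule – 20 min at room temperature, dark · Evaluation – control-normalized % inhibition with plate pattern correction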
# SUMO1-SIM PPI – SUMO1-SIM interaction modulation | P63165 | SUMO1 binding to a labelled peptide, TR-FRET, 1 h | inhibition, % at 20 µM | 360,000 tested, 0.33% active; in the data active means inhibition above about 37%
# FAS-TE inh – blocks the thioesterase domain of human fatty acid synthase. P49327. recombinant FAS-TE, OMFH fluorogenic substrate, fluorescence endpoint. inhibition, % at 15 µM. 360,000 tested, 0.67% active. AID 602261;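 active means compounds whose normalised, plate-corrected inhibition of enzyme fluorescence in the single-dose primary screen is 50% or more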;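 further: 0% = DMSO with enzyme and 100% = substrate without enzyme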
# Scp1 inh – Scp-1 (human) phosphatase inhibition; 340,000 tested, 0.88% active; inhibition, % at 20 µM; AID 493091; Recombinant Scp1, phosphopeptide, malachite green phosphate absorbance; Q9GZU7;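 active means inhibition above about 50% at 20 µM, limit read from the data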;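 further: plate controls were DMSO wells with enzyme for no effect and wells lacking enzyme for full effect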
#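 Test system: SCP-1 catalytic domain; Buffer or medium: Acidic Tris acetate buffer with magnesium and detergent; Also added: Phosphorylated 17-residue peptide substrate; Compound: single 20 µM dose, 1% DMSO; Schedule: enzyme reaction 45 min at room temperature, colour 5 min, stabilisation 30 min; Signal: Phosphate-binding colour reagent, absorbance read at 630 nm.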
# LMPTP inh – blocks human LMPTP phosphatase | AID 651560 | 360,000 tested, 0.22% active | recombinant LMPTP-A, OMFP fluorogenic substrate, fluorescence intensity | P24666 | inhibition, % at 20 µM;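 active means compounds that cut the enzyme signal by at least half of the control window in the single-dose screen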;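 further: plate controls were DMSO wells with enzyme plus substrate for no effect and substrate without enzyme for full effect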
#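 Buffer or medium: Bis-Tris pH 6.0, DTT, detergent; Assay system: LMPTP-A enzyme; Quantity: 0.625 nM enzyme; Detection: endpoint fluorescence intensity; Times: 50 min dark incubation at room temperature; Controls: substrate-only low control, DMSO enzyme-plus-substrate high control; Doses: single 20 µM dose; Read-out: percent inhibition versus substrate-only and uninhibited controls; Reagent: 400 µM OMFP.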
# * marks the source's active call; other numbers are inactive results; / = not tested or not shown.
SMILES,STEP inh,SUMO1-SIM PPI,FAS-TE inh,Scp1 inh,LMPTP inh
O=[N+]([O-])c1ccc(-c2cn(-c3ccc(Cl)cc3)cn2)cc1,25,75*,15,/,15
CC(=O)Nc1ccc(NC(=O)CSc2ccc(-c3ccc(-n4ccnc4)cc3)nn2)cc1,2,42*,-4,-1,8
O=C(NC1CCCCC1)c1sc(=S)n2c1[nH]c(=O)c1ccccc12,8,11,29,80*,19
CC(=O)NC(c1cccc(F)c1)c1nc(/C=C/c2ccccc2)cs1 (configuration not stated),-2,-33,17,/,1
COc1ccc(N=c2ssnc2Cl)cc1,6,-2,-2,-7,45
O=S(=O)(Nc1cc(Sc2ncn[nH]2)c(O)c2ccccc12)c1ccccc1,3,85*,-14,17,9
CCOC(=O)c1c(C)[nH]c(C)c1C(=O)CSc1nc2ccccc2n1CCC#N,14,3,-11,-4,0
O=C(CN1C(=O)c2ccccc2C1=O)C(O)CN1C(=O)c2ccccc2C1=O (configuration not stated),-1,-11,-1,/,-1
O=C(OCC(=O)N1CCN(C(=O)c2ccco2)CC1)c1cc(-c2ccc(Cl)c(Cl)c2Cl)nc2ccccc12,2,64*,18,-7,3
CCOC(=O)CC1(C)Sc2ccccc2N1S(=O)(=O)c1ccc(C)cc1 (configuration not stated),/,3,/,/,1
Cc1cc(S(=O)(=O)NCc2ccccc2)ccc1OCC(=O)NCc1ccncc1,2,-2,-4,-5,0
CC(C)c1ccc(NC(=O)c2csnn2)cc1,-8,-3,1,-8,0
CCOc1ccc(S(=O)(=O)N(C)CC(=O)NCc2ccco2)cc1,-1,-4,-6,1,0
O=[N+]([O-])c1ccccc1S(=O)(=O)N1CCN(S(=O)(=O)c2ccc3c(c2)OCCO3)CC1,0,3,53*,-2,3
Cn1c(SCC(=O)NC2CCCC2)nnc1-c1ccncc1,1,-5,-3,10,-1
Cc1ccc(S(=O)(=O)N2[C@H](CC(=O)c3cccs3)OC[C@@H]2C)cc1,/,1,/,/,0
COc1cccc(CNC(=O)C(c2ccc(Cl)cc2)C(C)C)c1 (configuration not stated),-2,5,-7,-8,-2
Cc1ccc(-c2nc3cc(C)c(Br)c(C)n3c2Cc2ccsc2)cc1,/,2,21,/,3
CN(C)c1ccc(C(=O)c2ccc(O)cc2O)cc1,0,-5,-3,-14,1
Cc1ccc(C(=O)NN2C(=O)C3C(C2=O)C2C=CC3C23CC3)cc1 (configuration not stated),0,60*,-7,1,-1
CN(Cc1cnccn1)Cc1nc(Cc2cccc(F)c2)no1,19,2,-3,-12,-1
O=C1[C@H]2[C@@H](c3ccc(F)cc3)N3C(=O)N(c4cccc(Cl)c4)C(=O)[C@@]3(Cc3ccccc3)[C@H]2C(=O)N1C1CCCCC1,2,9,72*,-7,1
CCOc1cc(/C=N/NC(=O)c2ccc(-c3csc(Nc4ccc(C)cc4)n3)cc2)ccc1OCC(=O)O,84*,19,6,66*,92*
COc1ccc(C(N)c2csc(Nc3ccc(S(C)(=O)=O)cc3)n2)cc1 (configuration not stated),3,3,-2,/,0
Cc1ccc(-c2nnn(CC(=O)N(Cc3cccs3)C(C(=O)NC3CCCC3)c3ccncc3)n2)cc1 (configuration not stated),3,45*,9,13,1
SMILES,STEP inh,SUMO1-SIM PPI,FAS-TE inh,Scp1 inh,LMPTP inh
C[C@H](CO)N1C[C@H](C)[C@@H](CN(C)C(=O)Nc2ccc(C(F)(F)F)cc2)Oc2c(NC(=O)Nc3ccc4c(c3)OCO4)cccc2C1=O,2,1,75*,-6,3
CCN1CCN(c2ccc(Nc3ccnc4ccccc34)cc2)CC1,-3,-28,-8,-2,67*
O=C1[C@H]2[C@@H](c3ccc(F)cc3)N3C(=O)N(c4cccc(Br)c4)C(=O)[C@@]3(Cc3ccc(Cl)cc3)[C@H]2C(=O)N1C1CCCCC1,0,-3,35,-4,2
COc1cccc(Nc2nc(C(N)C3CCCCC3)cs2)n1 (configuration not stated),3,-7,0,/,1
Cc1cc(Br)ccc1NC(=O)CN(C)C(=O)COc1cccc2c1OC(C)(C)C2,2,-49,-2,-8,-8
O=C(NC(=S)Nc1ccc(S(=O)(=O)Nc2nccs2)cc1)c1ccc(Br)o1,0,12,-14,10,2
O=C(OCC(=O)N1CCN(C(=O)c2ccco2)CC1)c1cc(-c2ccco2)nc2ccccc12,79*,26,1,87*,60*
COc1ccc(C(=O)Nn2c(SCc3ccc([N+](=O)[O-])cc3)nc3ccccc3c2=O)cc1,4,-5,52*,-12,-1
O=C1[C@H]2[C@@H](c3ccc(F)cc3)N3C(=O)N(c4ccccc4)C(=O)[C@@]3(Cc3ccc(Cl)cc3)[C@H]2C(=O)N1C1CCCCC1,0,0,94*,-14,2
O=C1NN(c2cccc(Br)c2)C(=O)/C1=C/c1ccc(-c2cc([N+](=O)[O-])ccc2O)o1,70*,102*,1,99*,77*
COc1ccc(Cl)cc1Nc1nnc(-c2ccncc2)s1,83*,96*,-3,90*,0
O=c1c2ccccc2sn1-c1ccc(F)cc1,2,3,-12,81*,-2
O=C(CN1CCN(S(=O)(=O)c2ccccc2)CC1)Nc1ccc([N+](=O)[O-])cc1,-2,-16,7,-5,0
Cc1cccc(Nc2ccccc2C(=O)OCC(=O)NCc2ccco2)c1C,1,5,19,23,2
COC(=O)c1ccc(C(=O)OC)c(NC(=O)Cc2cccs2)c1,10,5,-6,/,54*
CN(C)c1ccc(/C=C/c2ccc3c4ccccc4ccc3[n+]2-c2ccccc2)cc1,16,37,-4,6,98*
Cc1cc(NS(=O)(=O)c2ccc(Nc3nc(-c4sc(N)nc4C)cs3)cc2)no1,2,51*,14,23,12
C=C1c2cccc(C(F)(F)F)c2O[C@H](C(=O)OCC)[C@H]1OC,1,-3,-4,30,-1
CCCCn1c(NC(=O)c2ccccc2)c(C#N)c2nc3ccccc3nc21,2,42*,39,-5,16
Cc1ccc(CN2C(=O)CSCC2(C)C(=O)Nc2c(C)cccc2C)cc1 (configuration not stated),/,3,/,/,0
O=C(O)COc1ccc(/C=N/NC(=O)c2ccc(-c3csc(Nc4ccc(Cl)cc4)n3)cc2)cc1,93*,121*,3,100*,92*
CCOC(=O)C1=CN(Cc2ccco2)S(=O)(=O)NC1c1cccc(OC)c1 (configuration not stated),-1,5,-10,-1,0

# High-throughput results from PubChem.
